According to ChEMBL document CHEMBL4680241, “Structure-activity relationships of triazole-benzodioxine inhibitors of cathepsin X” (Eur J Med Chem, 2020):
Activity calls are given as the source filed them. The calls are words filed in the database; no cut-off is given here.

Experiments:
Cathepsin Z [1] = target: T1, Cathepsin Z (Homo sapiens, UniProt Q9UBR2); assay: Inhibition of human cathepsin X expressed in Pichia pastoris assessed as residual activity using Abz-FEK(Dnp)-OH as substrate incubated for 30 to 45 mins by fluorescence assay
PC-3 [2] = assay: Cytotoxicity against human PC-3 cells assessed as reduction in cell viability at 20 uM after 24 to 48 hrs by MTS assay; type: functional, cell-based; details: time 24-48 hrs
Summary of the method: (§1)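 PC-3 cells seeded at 6.5×10^4 cells/mL in Advanced DMEM/F-12 with 10% FBS and exposed to compound at 10 or 20 µM for 24 h or 48 h. Means ± SD of three independent assays, each in triplicate.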

Cathepsin Z [3] = target: T1, Cathepsin Z; assay: Inhibition of human cathepsin X expressed in Pichia pastoris assessed as residual activity at 50 uM using Abz-FEK(Dnp)-OH as substrate incubated for 30 to 45 mins by fluorescence assay relative to control; details: time 30-45 min
Summary of the method: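 Substrate was Abz-FEK(Dnp)-OH at 3.25 µM final, compound at 50 µM final. Fluorescence (ex 320/em 420 nm) was followed continuously for 30-45 min at 37 °C. Activity was taken from rates relative to no-compound velocity. Two experiments in duplicate.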

PC-3 [4] = assay: Cytotoxicity against human PC-3 cells assessed as reduction in cell viability at 10 uM after 24 to 48 hrs by MTS assay; type: functional, cell-based; details: time 24-48 hrs; summary of the method: as §1
PC-3 [5] = assay: Antimigratory activity against human PC-3 cells at 20 uM up to 72 hrs by xCELLigence based RTCA analysis; type: functional, cell-based; details: time hrs <=72
Summary of the method: (§2)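 PC-3 cells grown in Advanced DMEM/F-12 (1:1) with 10% FBS, L-glutamine and penicillin/streptomycin. Fibronectin-coated (10 μg/mL) xCELLigence CIM plates held 2 × 10⁴ cells per well. Compound at 10 or 20 μM was added to complete medium (lower chamber) or serum-free medium (upper chamber), with 0.1% DMSO as control. Cell index was read every 15 min for 72 h. Migration was taken as the slope of the curve over a selected interval, normalized to DMSO-treated cells. Means ± SD, two independent assays in duplicate or triplicate.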

Cathepsin S [6] = target: T2, Cathepsin S (Homo sapiens, UniProt P25774); assay: Inhibition of human cathepsin S expressed in Pichia pastoris at 100 uM using Z-VVR-AMC as substrate by fluorescence assay relative to control
Summary of the method: (§3)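 Cathepsin S expressed in P. pastoris, assayed in 100 mM phosphate buffer pH 6.5 containing 5 mM cysteine, 1.5 mM EDTA and 0.1% PEG 8000 after 5 min activation at 37 °C. Substrate was fluorogenic Z-VVR-AMC.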
Target sequence in this assay (P25774 115-331 limits assumed): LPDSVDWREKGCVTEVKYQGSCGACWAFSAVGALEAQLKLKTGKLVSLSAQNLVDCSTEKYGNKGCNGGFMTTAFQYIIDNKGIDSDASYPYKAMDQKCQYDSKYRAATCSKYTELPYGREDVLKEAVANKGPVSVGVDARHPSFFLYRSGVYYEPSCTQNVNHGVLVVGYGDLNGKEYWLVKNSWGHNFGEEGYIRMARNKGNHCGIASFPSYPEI

[7] = target: Cathepsin B (Homo sapiens) (UniProt P07858); assay: Inhibition of human cathepsin B expressed in Escherichia coli at 100 uM using Abz-GIVRAK(Dnp)-OH as substrate by fluorescence assay relative to control
Summary of the method: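 Cathepsin B exopeptidase activity: recombinant enzyme from E. coli in 60 mM acetate buffer pH 5.0 with 5 mM cysteine, 1.5 mM EDTA and 0.1% PEG 8000, activated 5 min at 37 °C. Fluorogenic substrate Abz-GIVRAK(Dnp)-OH.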

Cathepsin S [8] = target: T2, Cathepsin S; assay: Inhibition of human cathepsin S expressed in Pichia pastoris using Z-VVR-AMC as substrate by fluorescence assay; summary of the method: as §3
Target sequence in this assay (P25774 whole entry): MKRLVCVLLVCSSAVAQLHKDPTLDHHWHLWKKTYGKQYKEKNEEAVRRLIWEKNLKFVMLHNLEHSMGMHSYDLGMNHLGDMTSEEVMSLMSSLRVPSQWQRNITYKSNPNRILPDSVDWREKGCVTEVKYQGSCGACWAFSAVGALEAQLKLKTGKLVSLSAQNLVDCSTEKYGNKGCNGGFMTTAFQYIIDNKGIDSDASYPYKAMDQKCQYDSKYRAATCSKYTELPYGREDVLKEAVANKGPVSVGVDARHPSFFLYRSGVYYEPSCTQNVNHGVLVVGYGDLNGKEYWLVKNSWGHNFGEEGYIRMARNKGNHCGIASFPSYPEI

[9] = target: Procathepsin L (Homo sapiens) (UniProt P07711); assay: Inhibition of human cathepsin L expressed in Escherichia coli at 100 uM using Z-FR-AMC as substrate by fluorescence assay relative to control
PC-3 [10] = assay: Antimigratory activity against human PC-3 cells at 10 uM up to 72 hrs by xCELLigence based RTCA analysis relative to control; type: functional; details: dose 20 µM; time hrs <=72; in the assay text read “at 20 uM” for “at 10 uM”; summary of the method: as §2

T1 sequence (Q9UBR2 whole entry): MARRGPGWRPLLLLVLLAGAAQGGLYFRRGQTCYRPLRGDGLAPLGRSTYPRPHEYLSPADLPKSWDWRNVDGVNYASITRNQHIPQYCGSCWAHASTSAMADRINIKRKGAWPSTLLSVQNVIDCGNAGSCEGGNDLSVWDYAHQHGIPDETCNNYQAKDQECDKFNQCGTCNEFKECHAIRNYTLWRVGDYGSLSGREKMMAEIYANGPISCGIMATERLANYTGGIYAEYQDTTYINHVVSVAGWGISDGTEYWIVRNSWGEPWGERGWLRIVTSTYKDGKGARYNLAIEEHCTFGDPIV
Chain of Procathepsin L (Homo sapiens) (P07711 114-333 limits assumed): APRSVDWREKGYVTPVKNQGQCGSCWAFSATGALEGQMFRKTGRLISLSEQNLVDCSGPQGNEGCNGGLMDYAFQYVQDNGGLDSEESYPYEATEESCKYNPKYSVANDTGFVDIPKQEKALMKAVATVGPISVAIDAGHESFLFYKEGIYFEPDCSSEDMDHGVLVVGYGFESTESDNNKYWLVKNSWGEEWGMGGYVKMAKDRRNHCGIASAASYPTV

| Structure (SMILES) | Activity (Cathepsin Z [3]) | other results |
| --- | --- | --- |
| CC(C)n1cnnc1SCC(=O)c1ccc2c(c1)OCO2 | 24% | – |
| CC(C)n1cnnc1SCC(=O)c1ccc(Br)cc1 | 77% | – |
| O=C(CSc1nc(-c2ccncc2)n[nH]1)c1ccc2c(c1)OCCO2 | 33% | – |
| CC(C)Oc1ccc(C(=O)CSc2nncn2C(C)C)cc1 | 63% | – |
| CC(C)n1cnnc1SCC(=O)c1ccc(C#N)cc1 | 92% | – |
| COc1ccccc1C(=O)CSc1nncn1C(C)C | 49% | – |
| O=C(CSc1nc(-c2ccccc2)n[nH]1)c1ccc2c(c1)OCCO2 | 37% | – |
| NC(=O)c1ccc(-n2cnnc2SCC(=O)c2ccc3c(c2)OCCO3)cc1 | 35% | – |
| O=C(CSc1nccs1)c1ccc2c(c1)OCCO2 | 22% | – |
| O=C(COc1nnc[nH]1)c1ccc2c(c1)OCCO2 | 71% | – |
| Cn1cnnc1SCC(=O)c1ccc2c(c1)OCCO2 | 17% | Activity (PC-3 [5]): inactive; IC50 (Cathepsin Z [1]): 11.8 µM; Activity (PC-3 [2]): inactive |
| COc1ccc(C(=O)CSc2nncn2C(C)C)cc1 | 66% | – |
| O=C(CSc1ncc[nH]1)c1ccc2c(c1)OCCO2 | 17% | IC50 (Cathepsin Z [1]): 13.6 µM; Activity (PC-3 [2]): inactive |
| CC(C)n1cnnc1SCC(O)c1ccc2c(c1)OCCO2 (configuration not stated) | 98% | – |
| Cc1ccc(C(=O)CSc2nncn2C(C)C)cc1 | 75% | – |
| O=C(CSc1nncn1-c1cccnc1)c1ccc2c(c1)OCCO2 | 22% | – |
| O=C(CSc1nc(C2CCCCC2)nn1C(=O)C1CCCCC1)c1ccc2c(c1)OCCO2 | 43% | – |
| CC(C)n1cnnc1SCC(=O)c1ccccc1 | 100% | – |
| N#Cc1ccc(-n2cnnc2SCC(=O)c2ccc3c(c2)OCCO3)cc1 | 20% | Activity (PC-3 [4]): inactive; IC50 (Cathepsin Z [1]): 12.4 µM; Activity (PC-3 [2]): Active |
| CN(C)c1ccc(-n2cnnc2SCC(=O)c2ccc3c(c2)OCCO3)cc1 | 55% | – |

Second part, led by results:

| Activity (Cathepsin Z [3]) | Structure (SMILES) | other results |
| --- | --- | --- |
| 15% | CC(C)n1cnnc1SCC(=O)c1ccc2c(c1)OCCO2 | IC50 (Cathepsin Z [1]): 11.5 µM; Activity (PC-3 [2]): inactive |
| 69% | CC(C)n1cnnc1SCC(=O)c1ccc(OCC#N)cc1 | – |
| 73% | CC(C)n1cnnc1SCC(=O)c1ccc(O)cc1 | – |
| 28% | Cc1n[nH]c(SCC(=O)c2ccc3c(c2)OCCO3)n1 | – |
| 27% | CC(C)n1cnnc1SCC(=O)c1c[nH]c2ccccc12 | – |
| 80% | CC(C)n1cnnc1SCC(=O)C(C)(C)C | – |
| 30% | O=C(CSc1nc(C2CCCCC2)n[nH]1)c1ccc2c(c1)OCCO2 | – |
| 62% | Cc1[nH]c2ccccc2c1C(=O)CSc1nncn1C(C)C | – |
| 36% | Cn1nnnc1SCC(=O)c1ccc2c(c1)OCCO2 | – |
| 100% | CC(C)n1cnnc1SCC(=O)c1cccc([N+](=O)[O-])c1 | – |
| 60% | CCOC(=O)COc1ccc(C(=O)CSc2nncn2C(C)C)cc1 | – |
| 90% | CC(C)n1cnnc1SCC(N)c1ccc2c(c1)OCCO2 (configuration not stated) | – |
| 15% | Cn1ccnc1SCC(=O)c1ccc2c(c1)OCCO2 | Activity (PC-3 [4]): inactive; IC50 (Cathepsin Z [1]): 9.54 µM; Activity (PC-3 [2]): inactive |
| 73% | COc1cccc(C(=O)CSc2nncn2C(C)C)c1 | – |
| 90% | CO/N=C(\CSc1nncn1C(C)C)c1ccc2c(c1)OCCO2 | – |
| 12% | N#CCn1ccnc1SCC(=O)c1ccc2c(c1)OCCO2 | inhibition (Cathepsin S [6]): 30%; inhibition [7]: 30%; IC50 (Cathepsin S [8]): 241 µM; IC50 (Cathepsin Z [1]): 7.13 µM; inhibition [9]: 30%; Activity (PC-3 [2]): inactive; Activity (PC-3 [10]): 21% |
| 23% | O=C(CSc1nnc[nH]1)c1ccc2c(c1)OCCO2 | – |
| 48% | O=C(CSc1ccccc1)c1ccc2c(c1)OCCO2 | – |
| 39% | O=C(CSc1cccs1)c1ccc2c(c1)OCCO2 | – |
| 85% | CC(C)n1cnnc1SCC(=O)c1ccc(OCC(=O)O)cc1 | – |
| 24% | CCn1cnnc1SCC(=O)c1ccc2c(c1)OCCO2 | – |
| 41% | CC(C)n1cnnc1SCC(=O)c1ccc(N(C)C)cc1 | – |
